{
  "source": "paper PMC7201918",
  "about": "(The Journal of Experimental Medicine, 2020)",
  "molecules": {"B1": {"name": "IL-18–binding protein: endogenous inhibitor of IL-18 (protein, UniProt O95998 31-194, looked up)", "Interleukin-18-binding protein": "TPVSQTTTAATASVRSTKDPCPSQPPVFPAAKQCPALEVTWPEVEVPLNGTLSLSCVACSRFPNFSILYWLGNGSFIEHLPGRLWEGSTSRERGSTGTQLCKALVLEQLTPALHSTNFSCVLVDPEQVVQRHVVLAQLWAGLRATLPPTQEALPSSHSSPQQQG"}, "B2": {"name": "G-CSF: recombinant G-CSF (100 ng/ml) (protein, UniProt P09919 31-207, looked up)", "Granulocyte …": "TPLGPASSLPQSFLLKCLEQVRKIQGDGAALQEKLVSECATYKLCHPEELVLLGHSLGIPWAPLSSCPSQALQLAGCLSQLHSGLFLYQGLLQALEGISPELGPTLDTLQLDVADFATTIWQQMEELGMAPALQPTQGAMPAFASAFQRRAGGVLVASHLQSFLEVSYRVLRHLAQP"}},
  "key": {"[1]": {"tested_on": "GM-CSF (Csf2fl/fl:R26CreERT2 mice)", "assay": "EAE with tamoxifen-induced GM-CSF deletion", "type": "in vivo, mouse", "conditions": "tamoxifen by oral gavage after EAE onset in Csf2fl/fl:R26CreERT2 mice; n = 12 mice"}, "[2]": {"tested_on": "WT and CIS−/− BM neutrophils", "assay": "RNASeq of BM neutrophils after GM-CSF stimulation", "type": "cell-based, mouse", "conditions": "GM-CSF 100 ng/ml", "outline": "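Neutrophils were FACS-sorted from WT and CIS−/− bone marrow (PI– CD3– CD19– CD115– CD11b+ Ly6G+; 99–100% purity). They were left unstimulated or stimulated with recombinant GM-CSF at 100 ng/ml for 4 h and 24 h. RNA libraries underwent single-end 75 bp sequencing on a NextSeq 500 (~20 million reads per sample), and reads were quality-checked with fastqc.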"}, "[3]": {"tested_on": "BM monocytes from WT and CIS−/− mice", "assay": "Chemokine", "type": "cell-based, mouse", "conditions": "8 h after GM-CSF stimulation, n = 3 mice", "outline": "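Bone marrow monocytes from WT and CIS−/− mice were isolated by anti-CD115-biotin/anti-biotin microbead positive selection (>95% purity). They were stimulated with recombinant GM-CSF at 100 ng/ml for 8 h in RPMI 1640 with antibiotics and 10% heat-inactivated FCS. Ccl17 and Ccl22 mRNA was measured by real-time PCR, normalized to Gapdh. n = 3 mice, one experiment.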"}, "[4]": {"tested_on": "BM monocytes from WT and CIS−/− mice", "assay": "Differentiation of BM monocytes into CD11c+ GM-Macs", "type": "cell-based, mouse", "conditions": "CIS-deficient relative to WT monocytes; n = 4 mice", "outline": "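Monocytes were purified from bone marrow by anti-CD115 magnetic positive selection (>95% purity). They were cultured with recombinant GM-CSF at 100 ng/ml in RPMI 1640 with antibiotics and 10% heat-inactivated FCS for the indicated times. The frequency of CD11c+ GM-Macs was determined by flow cytometry. n = 4 mice pooled from two independent experiments.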"}, "[5]": {"tested_on": "CCRL2 on BM neutrophils", "assay": "Flow-cytometric analysis of CCRL2 surface expression on BM neutrophils", "type": "cell-based, mouse", "conditions": "CIS−/− vs WT neutrophils; n = 3 mice"}, "[6]": {"tested_on": "WT mouse BM neutrophils", "assay": "SOCS mRNA expression by real-time PCR in BM neutrophils", "type": "cell-based", "conditions": "purified mouse BM neutrophils, 100 ng/ml GM-CSF, later time points"}, "[7]": {"tested_on": "BM neutrophils from WT and CIS−/− mice", "assay": "CXCL2 and CCL3 secretion by BM neutrophils", "type": "cell-based, mouse", "conditions": "CIS−/− vs WT neutrophils, GM-CSF for 24 h; n = 3 mice"}, "[8]": {"tested_on": "WT or CIS−/− BM neutrophils", "type": "cell-based, mouse", "conditions": "for cleaved caspase-3 induction upon cytokine withdrawal: G-CSF: WT and CIS−/− neutrophils, GM-CSF: CIS−/− relative to WT; for Mcl-1 expression: WT and CIS−/− neutrophils, G-CSF or GM-CSF preconditioning", "outline": "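Purified bone marrow neutrophils were exposed to recombinant G-CSF or GM-CSF (100 ng/ml) for 3 h, then replenished with cytokine-free medium for the indicated times. RIPA lysates with protease and phosphatase inhibitors were BCA-normalized. They were resolved on 4–12% Bis-Tris gels, blotted to PVDF, and developed by HRP chemiluminescence.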"}, "[9]": {"tested_on": "CIS−/− BM neutrophils", "assay": "Immunoblot of JAK-STAT/MAPK/Akt phosphorylation in WT or CIS−/− BM neutrophils", "type": "cell-based, mouse", "outline": "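Ly6G-selected bone marrow neutrophils (≥95% pure) were primed with GM-CSF (100 ng/ml) for 3 h, washed, and held in cytokine-free medium for various times. Cells were lysed in RIPA buffer containing protease and phosphatase inhibitors, and loading was normalized by BCA assay. Lysates were separated on 4–12% Bis-Tris gels, transferred to PVDF, and detected by chemiluminescence. One of three independent experiments.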"}, "[10]": {"tested_on": "human blood neutrophils and monocytes", "assay": "Immunoblotting of pSTAT5 and CIS in human blood neutrophils and monocytes", "type": "cell-based", "conditions": "GM-CSF stimulation", "outline": "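Blood neutrophils and monocytes from healthy human donors were treated with GM-CSF. pSTAT5, CIS and β-actin were immunoblotted from RIPA lysates (protease and phosphatase inhibitors, BCA-normalized) run on 4–12% Bis-Tris gels and detected by chemiluminescence. One experiment representative of three.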"}, "[11]": {"tested_on": "CD131 (GM-CSFRβ) on BM neutrophils", "assay": "Flow-cytometric analysis of CD131", "type": "cell-based, mouse", "conditions": "CIS−/− compared with WT neutrophils from 50:50 chimeric mice; n = 4 mice", "outline": "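Surface CD131 was measured by flow cytometry on bone marrow neutrophils from WT:CIS−/− (50:50) chimeric mice. Cells were analysed naive (t0) and after stimulation with recombinant G-CSF or GM-CSF (100 ng/ml). n = 4 mice pooled from two independent experiments.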"}, "[12]": {"tested_on": "eosinophils", "conditions": "ref Burnham et al., 2013; Matsumoto et al., 1997; Yoshimura et al., 1995; cited from earlier work"}, "[13]": {"tested_on": "WT and CIS−/− BM eosinophils", "assay": "Generation of eosinophils from BM cells in IL-5", "type": "cell-based, mouse", "conditions": "IL-5 for 3 d, n = 3 mice"}, "[14]": {"tested_on": "IL-18", "conditions": "cited from earlier work"}, "[15]": {"tested_on": "synovial cell cultures", "conditions": "exogenous IL-18, synovial cell cultures; ref Gracie et al., 1999; cited from earlier work"}},
  "data": [
    {"molecule": "CC/C(=C(\\c1ccccc1)c1ccc(OCCN(C)C)cc1)c1ccccc1", "note": "[tamoxifen]", "values": [
      {"measurement": "progression of EAE", "setting": "[1]", "value": "inhibited the progression of EAE"}
    ]},
    {"molecule": "GM-CSF: recombinant GM-CSF (100 ng/ml)", "values": [
      {"measurement": "gene expression change, 24 h", "setting": "[2]; CIS−/− neutrophils, 24 h", "value": "extensive transcriptional changes"},
      {"measurement": "gene expression change, 4 h", "setting": "[2]; CIS−/− vs WT neutrophils, 4 h", "value": "little difference in gene expression"},
      {"measurement": "chemokine production by monocytes", "setting": "[3]", "value": "produced higher levels of chemokines"},
      {"measurement": "differentiation into GM-Macs", "setting": "[4]", "value": "accelerated differentiation into GM-Macs"},
      {"measurement": "cell surface CCRL2 expression", "setting": "[5]", "value": "enhanced cell surface CCRL2 expression"},
      {"measurement": "persistence of SOCS mRNA induction", "setting": "[6]", "value": "only Cish mRNA levels were sustained at later time points"},
      {"measurement": "CXCL2 and CCL3 secretion", "setting": "[7]", "value": "secreted higher levels of CXCL2 and CCL3 chemokines"},
      {"measurement": "A1/Bfl-1 induction", "setting": "[8]; BM neutrophils", "value": "selectively induced the pro-survival protein A1/Bfl-1"},
      {"measurement": "A1/Bfl-1 level upon cytokine withdrawal", "setting": "[8]; CIS−/− neutrophils upon GM-CSF withdrawal", "value": "sustained for a longer period"},
      {"measurement": "cleaved caspase-3 induction upon cytokine withdrawal", "setting": "[8]", "value": "delayed induction of cleaved caspase-3"},
      {"measurement": "Mcl-1 expression", "setting": "[8]", "value": "no difference in the expression of prosurvival Mcl-1 protein"},
      {"measurement": "STAT5 activation, later time points", "setting": "[9]; CIS−/− vs WT neutrophils, 100 ng/ml GM-CSF, 2 h after stimulation", "value": "prolonged expression of STAT5 activation at later time points"},
      {"measurement": "JAK2-STAT5 activation after cytokine withdrawal", "setting": "[9]; GM-CSF-primed (3 h) then washed CIS−/− neutrophils", "value": "Extended JAK2-STAT5 activation"},
      {"measurement": "STAT3 and Akt dephosphorylation after cytokine withdrawal", "setting": "[9]; GM-CSF-primed (3 h) then washed, WT vs CIS−/− neutrophils", "value": "kinetics of STAT3 and Akt dephosphorylation were similar"},
      {"measurement": "p38 MAPK and SAPK/JNK activation after cytokine withdrawal", "setting": "[9]; GM-CSF-primed then washed CIS−/− neutrophils", "value": "prolonged activation of p38 MAPK and SAPK/JNK"},
      {"measurement": "CIS induction and STAT5 phosphorylation", "setting": "[10]", "value": "CIS induction and STAT5 phosphorylation"},
      {"measurement": "cell surface GM-CSFRβ expression after stimulation", "setting": "[11]", "value": "higher cell surface GM-CSFRβ expression"}
    ]},
    {"molecule": "IL-5: cytokine signaling through the common β chain", "values": [
      {"measurement": "Cish expression in eosinophils", "setting": "[12]", "value": "can induce Cish expression"},
      {"measurement": "eosinophil numbers", "setting": "[13]", "value": "greater numbers"}
    ]},
    {"molecule": "IL-18: IL-1 family member; exogenous IL-18", "values": [
      {"measurement": "effect on CIA, exogenous IL-18", "setting": "[14]; ref Gracie et al., 1999", "value": "prime CIA"},
      {"measurement": "secretion of GM-CSF (along with nitric oxide, TNF, and IFN-γ)", "setting": "[15]", "value": "promote the secretion of GM-CSF"}
    ]},
    {"molecule": "B1", "values": [
      {"measurement": "effect on CIA, IL-18 inhibition", "setting": "[14]; ref Plater-Zyberk et al., 2001", "value": "alleviation of CIA"}
    ]},
    {"molecule": "B2", "values": [
      {"measurement": "cleaved caspase-3 induction upon cytokine withdrawal", "setting": "[8]", "value": "rapid induction of cleaved caspase-3"},
      {"measurement": "Mcl-1 expression", "setting": "[8]", "value": "no difference in the expression of prosurvival Mcl-1 protein"},
      {"measurement": "cell surface GM-CSFRβ expression after stimulation", "setting": "[11]", "value": "no such difference"}
    ]}
  ]
}
